Values joined by “and” are separate entries in the source; they are usually repeats but may differ in a detail not shown here. Equal entries are not always repeated.
Tested on: HEK-293T
Test: Multiplex assay against HEK293T
Format: toxicity, cell-based
Conditions: human
In short: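 Live cells were stained at seeding with Hoechst33342, BioTracker Green Microtubule Cytoskeleton Dye, MitoTracker Red and Annexin V Alexa Fluor 680, then imaged on a CQ1 microscope at 37°C and 5% CO2 after compound addition. CellPathfinder machine-learning gating split cells into Hoechst high-intensity objects or normal cells. Normal cells were split into healthy, pyknosed or fragmented nuclei, and pyknosed cells into mitotic or apoptotic. Tubulin, mitochondrial-mass and membrane-permeability phenotypes are per cents of healthy-nucleus cells.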

[1] = 12 h, 1 µM, compound concentration 1 uM
[2] = 12 h, 10 µM, compound concentration 10 uM
[3] = 24 h, 1 µM, compound concentration 1 uM
[4] = 24 h, 10 µM, compound concentration 10 uM
[5] = 48 h, 1 µM, compound concentration 1 uM
[6] = 48 h, 10 µM, compound concentration 10 uM

Compound: Cc1nn(C)c2nc(NNC(=O)Nc3cc(Cl)nc(Cl)c3)cc(C(C)C)c12
- Population Apoptotic (%) [1]: 27% and 40%
- Population Fragmented Nuclei (%) [1]: 5%
- Population Healthy Nuclei (%) [1]: 77% and 81%
- Population Hoechst High Intensity Objects (%) [1]: 5% and 2%
- Population Membrane Permeable-Phenotype (%) [1]: 0%
- Population Mitochondria Different-Phenotype (%) [1]: 37% and 59%
- Population Mitotic Cells (%) [1]: 72% and 60%
- Population Normal (%) [1]: 94% and 97%
- Population Pyknosed Nuclei (%) [1]: 16% and 13%
- Population Tubulin-Different-Phenotype (%) [1]: 26% and 25%
- Total Cell Count [1]: 467 and 383
- Population Apoptotic (%) [2]: 55% and 46%
- Population Fragmented Nuclei (%) [2]: 5% and 4%
- Population Healthy Nuclei (%) [2]: 61% and 74%
- Population Hoechst High Intensity Objects (%) [2]: 12% and 3%
- Population Membrane Permeable-Phenotype (%) [2]: 1%
- Population Mitochondria Different-Phenotype (%) [2]: 79% and 84%
- Population Mitotic Cells (%) [2]: 44% and 53%
- Population Normal (%) [2]: 88% and 96%
- Population Pyknosed Nuclei (%) [2]: 32% and 21%
- Population Tubulin-Different-Phenotype (%) [2]: 80% and 75%
- Total Cell Count [2]: 300 and 396
- Population Apoptotic (%) [3]: 31%
- Population Fragmented Nuclei (%) [3]: 9% and 6%
- Population Healthy Nuclei (%) [3]: 78% and 82%
- Population Hoechst High Intensity Objects (%) [3]: 3% and 1%
- Population Membrane Permeable-Phenotype (%) [3]: 0%
- Population Mitochondria Different-Phenotype (%) [3]: 27% and 37%
- Population Mitotic Cells (%) [3]: 68%
- Population Normal (%) [3]: 96% and 98%
- Population Pyknosed Nuclei (%) [3]: 11%
- Population Tubulin-Different-Phenotype (%) [3]: 20% and 19%
- Total Cell Count [3]: 608 and 512
- Population Apoptotic (%) [4]: 59% and 55%
- Population Fragmented Nuclei (%) [4]: 10% and 5%
- Population Healthy Nuclei (%) [4]: 66% and 78%
- Population Hoechst High Intensity Objects (%) [4]: 5%
- Population Membrane Permeable-Phenotype (%) [4]: 0%
- Population Mitochondria Different-Phenotype (%) [4]: 78% and 80%
- Population Mitotic Cells (%) [4]: 40% and 44%
- Population Normal (%) [4]: 94% and 95%
- Population Pyknosed Nuclei (%) [4]: 22% and 16%
- Population Tubulin-Different-Phenotype (%) [4]: 74% and 69%
- Total Cell Count [4]: 321 and 440
- Population Apoptotic (%) [5]: 27% and 18%
- Population Fragmented Nuclei (%) [5]: 12% and 13%
- Population Healthy Nuclei (%) [5]: 78% and 81%
- Population Hoechst High Intensity Objects (%) [5]: 3% and 2%
- Population Membrane Permeable-Phenotype (%) [5]: 1%
- Population Mitochondria Different-Phenotype (%) [5]: 17% and 25%
- Population Mitotic Cells (%) [5]: 72% and 81%
- Population Normal (%) [5]: 96% and 97%
- Population Pyknosed Nuclei (%) [5]: 9% and 5%
- Population Tubulin-Different-Phenotype (%) [5]: 16% and 19%
- Total Cell Count [5]: 912 and 748
- Population Apoptotic (%) [6]: 62% and 45%
- Population Fragmented Nuclei (%) [6]: 9%
- Population Healthy Nuclei (%) [6]: 72% and 79%
- Population Hoechst High Intensity Objects (%) [6]: 3% and 4%
- Population Membrane Permeable-Phenotype (%) [6]: 0%
- Population Mitochondria Different-Phenotype (%) [6]: 82% and 71%
- Population Mitotic Cells (%) [6]: 37% and 55%
- Population Normal (%) [6]: 96% and 95%
- Population Pyknosed Nuclei (%) [6]: 18% and 10%
- Population Tubulin-Different-Phenotype (%) [6]: 78% and 63%
- Total Cell Count [6]: 387 and 593
